Laboratory results as given in paper PMC2195906 (The Journal of Experimental Medicine, 2001).
“Also recorded” adds a separate entry of the source.

Experiments:
ANT [1] = target: T1, ANT (Rattus norvegicus, UniProt Q05962); experiment: Plasmon resonance; type: binding
T1 sequence (Q05962 1-298): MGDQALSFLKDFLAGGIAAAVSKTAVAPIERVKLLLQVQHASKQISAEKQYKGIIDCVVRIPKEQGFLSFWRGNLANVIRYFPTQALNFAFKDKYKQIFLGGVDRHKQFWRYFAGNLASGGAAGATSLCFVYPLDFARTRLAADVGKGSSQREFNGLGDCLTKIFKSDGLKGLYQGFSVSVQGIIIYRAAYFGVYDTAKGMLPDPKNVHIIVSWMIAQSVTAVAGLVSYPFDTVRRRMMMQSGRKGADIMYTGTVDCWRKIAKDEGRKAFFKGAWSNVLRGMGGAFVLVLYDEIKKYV

recombinant VDAC = experiment: Plasmon resonance: binding to recombinant VDAC; details: control experiments, VDAC concentrations up to 10 μM
ANT proteoliposomes [2] = experiment: Binding of FITC-labeled Vpr52-96 to ANT proteoliposomes; set-up: species or system rat; details: FITC-labeled Vpr52-96, 30 min; Fig. 2 A; n = 3
How it was run: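 ANT was purified from rat heart mitochondria (Triton X-100 extraction, hydroxyapatite, then cation-exchange with a 0–1 M NaCl gradient) and reconstituted at 0.1 mg/ml into phosphatidylcholine/cardiolipin liposomes, then dialysed overnight at 4°C. Proteoliposomes were exposed 30 min to FITC-peptide in 125 mM sucrose/10 mM Hepes pH 7.4, ultracentrifuged (290,000 g, 45 min, 10°C) and read by flow cytometry. Inhibitors were preincubated and washed out; mean ± SD, n = 3.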

ANT proteoliposomes [3] = experiment: Pore-opening assay: 4-MUP release from ANT proteoliposomes; type: biochemical, rat; details: peptides 1 μM, 60 min, Atr 200 μM = 100%, Fig. 2 C
How it was run: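 ANT purified from rat heart mitochondria, reconstituted into PC/cardiolipin liposomes, sonicated on ice with 1 mM 4-MUP/10 mM KCl, gel-filtered. Diluted in 10 mM Hepes, 125 mM saccharose pH 7.4, peptide 1 h RT; inhibitors added 30 min earlier. Alkaline phosphatase (0.5 mM MgCl2) 15 min 37°C, stopped at pH 10. 4-MU fluorescence 360/450 nm. Release = % of atractyloside response after untreated background subtraction; n = 3, SD.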

[4] = Pore-opening assay: plain liposomes; type: biochemical; details: 4-MUP loaded, data not shown
How it was run: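 Liposomes sonicated on ice with 1 mM 4-MUP and 10 mM KCl, then freed of unencapsulated probe on Sephadex G-25. Diluted in 10 mM Hepes, 125 mM saccharose pH 7.4 and exposed to inducers for 1 h at RT; inhibitors were added 30 min earlier. Alkaline phosphatase with 0.5 mM MgCl2 was added for 15 min at 37°C and stopped with EDTA buffer at pH 10. 4-MU fluorescence (360/450 nm) was expressed as % of the atractyloside response after subtracting untreated liposomes.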

ANT [5] = target: T1, ANT; experiment: Planar lipid bilayers, single channel level, Vpr52-96 plus ANT; type: biochemical; details: Vpr52-96 plus ANT 0.4:1 nM, +115 mV; tip-dip technique
How it was run: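 Rat heart mitochondrial ANT, purified via subtilisin treatment, Triton X-100 solubilization, hydroxyapatite and SP column (0–1 M NaCl). Proteins held 30 min RT with 1 mM CaCl2, 40 μM atractyloside or control electrolyte, mixed with dried lipid (60 μg protein/mg lipid), detergent removed by beads. Tip-dip bilayers, symmetric 100 mM KCl, 2 mM MgCl2, 10 mM Hepes pH 7.4.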

[6] = Planar lipid bilayers, single channel level, Vpr52-96 without ANT; type: biochemical; details: <1 nM Vpr52-96
How it was run: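 Solvent-free planar bilayers formed by monolayer apposition on a 125-μm Teflon aperture, or by tip-dip on patch pipettes. Recording was in symmetric 100 mM KCl, 2 mM MgCl2, 10 mM Hepes pH 7.4, with Ag/AgCl electrodes under applied voltage. Bare membranes were first checked for electrical silence; peptide was added to the aqueous subphase after bilayer formation. Single-channel current traces show the most frequent events.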

[7] = system: purified mitochondria (respiratory control); experiment: Respiratory control; type: biochemical, mouse; details: 1 μM Vpr-derived peptides, 10 min
How it was run: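 Clark-electrode oxygraphy at 37°C in 0.3 M mannitol, 10 mM KCl, 5 mM MgCl2, 1 mg/ml BSA, 10 mM KH2PO4, pH 7.4. Purified mitochondria were pretreated 10 min with 1 μM peptide; succinate oxidation was followed with sequential ADP, oligomycin and CCCP additions. Mean of three determinations.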

[8] = system: purified mitochondria (respiratory chain); experiment: Polarography: succinate oxidation of purified mitochondria; type: biochemical, mouse; details: 1 μM Vpr52-96, 10 min pretreatment; Fig. 4 A
How it was run: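 Mouse liver mitochondria, pretreated 10 min with test peptide or untreated, held at 37°C in a Clark-electrode cell. Medium: 0.3 M mannitol, 10 mM KCl, 5 mM MgCl2, 1 mg/ml BSA, 10 mM KH2PO4, pH 7.4. Oxygen consumption traced on succinate with sequential ADP, oligomycin and CCCP additions.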

[9] = system: purified mitochondria, inner membrane; experiment: Respirometry: NADH-dependent oxygen consumption; type: biochemical, mouse
How it was run: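 Oxygen uptake was recorded by Clark electrode at 37°C (mannitol/KCl/MgCl2/BSA/KH2PO4 medium, pH 7.4) after 2 mM NADH and 1 μM peptide, with rotenone added to test sensitivity; rates are in nmol O2/min/mg protein. For inhibitor tests, mitochondria were pretreated 10 min with 0.8 μM Bcl-2 or 10 μM BA before succinate plus CCCP or NADH. In the kinetics, 15 μM cytochrome c oxidation was followed in parallel, with 100% set by 2.5 mM laurylmaltoside.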

[10] = system: purified mitochondria, outer membrane; experiment: Cytochrome c oxidation; type: biochemical, mouse; details: 15 μM cytochrome c; 100% by 2.5 mM laurylmaltoside; Fig. 5 B
How it was run: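 Mouse liver mitochondria exposed to test peptide, followed over time. Outer-membrane permeability read as spectrophotometric/spectrofluorometric oxidation of added reduced cytochrome c (15 μM) by cytochrome c oxidase. Maximal (100%) oxidation set by 2.5 mM laurylmaltoside; signal expressed as a percentage of this. Inner-membrane NADH oxidation (2 mM, oxygen consumption) tracked in parallel.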

[11] = system: purified mitochondria (cytochrome c release); experiment: Cytochrome c release immunodetected in supernatant of mitochondria; type: biochemical, mouse; details: 1 μM Vpr52-96; immunoblot; Fig. 5 C
How it was run: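 Mouse liver mitochondria treated with test peptide over a time course. Supernatants cleared by two spins (6,800 g 15 min; 20,000 g 1 h; both 4°C), stored at −80°C, and cytochrome c immunodetected with a mouse monoclonal antibody. In parallel, ΔΨm loss scored by flow cytometry with JC-1 as percent low-ΔΨm mitochondria.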

isolated mitochondria = experiment: Ultrastructure: swelling of isolated mitochondria; type: biochemical, mouse; details: for swollen mitochondria: control <5%
PTPC = details: cited from earlier work
recombinant Bcl-2 = experiment: Plasmon resonance: interaction with recombinant Bcl-2; type: binding, human; details: surface plasmon resonance, control experiments

Row | Compound | sensorgram: increase of binding as a function of time (ANT [1]; plasmon resonance, association and dissociation phase, Fig. 1 A) | binding affinity for ANT (in words) (ANT [1]; surface plasmon resonance, purified detergent-solubilized ANT) | specific binding to VDAC (recombinant VDAC) | binding to ANT liposomes compared with protein-free liposomes (ANT proteoliposomes [2]) | permeabilization of ANT proteoliposomes (ANT proteoliposomes [3]) | effect on plain liposomes [4] | channel conductance, Vpr52-96 plus ANT (ANT [5]) [pS] | channel formation at low doses without ANT [6] | effect on RC (in words) [7] | effect on respiration (succinate oxidation) [8] | NADH-dependent oxygen consumption (IM permeabilization to NADH) ([9]; 1 μM Vpr52-96, 2 mM NADH, Fig. 5 A) | time of maximal NADH oxidation after addition ([9]; Vpr52-96, 2 mM NADH, Fig. 5 B) [min] | access of cytochrome c to cytochrome c oxidase [10] | order of ΔΨm loss, inner MMP and cytochrome c release [11] | swollen mitochondria (isolated mitochondria; 5 min after 3 μM Vpr52-96, X ± SEM, n = 3) [%] | swollen mitochondria (isolated mitochondria; 15 min after 3 μM Vpr52-96) [%] | ultrastructural effect (in words) (isolated mitochondria; Vpr52-96-treated mitochondria, Fig. 6 C) | action on PTPC and mitochondrial hallmarks of apoptosis (PTPC) | interaction with recombinant Bcl-2 (recombinant Bcl-2)
1 | CC[C@H](C)[C@H](NC(=O)CNC(=O)[C@@H](NC(=O)[C@H](CCCNC(=N)N)NC(=O)[C@H](CO)NC(=O)[C@H](Cc1c[nH]cn1)NC(=O)[C@H](CCCNC(=N)N)NC(=O)[C@H](CS)NC(=O)CNC(=O)[C@@H](NC(=O)[C@H](CCCNC(=N)N)NC(=O)[C@H](Cc1ccccc1)NC(=O)[C@H](Cc1c[nH]cn1)NC(=O)[C@@H](NC(=O)[C@H](Cc1ccccc1)NC(=O)[C@H](CC(C)C)NC(=O)[C@H](CC(C)C)NC(=O)[C@H](CCC(N)=O)NC(=O)[C@H](CCC(N)=O)NC(=O)[C@H](CC(C)C)NC(=O)[C@@H](NC(=O)[C@H](CCCNC(=N)N)NC(=O)[C@@H](NC(=O)[C@H](CC(C)C)NC(=O)[C@H](C)NC(=O)[C@H](CCC(=O)O)NC(=O)[C@@H](NC(=O)CNC(=O)[C@@H](NC(=O)[C@H](Cc1c[nH]c2ccccc12)NC(=O)[C@@H](NC(=O)[C@@H](N)CC(=O)O)[C@@H](C)O)[C@@H](C)O)C(C)C)[C@@H](C)CC)[C@@H](C)CC)[C@@H](C)CC)[C@@H](C)CC)[C@@H](C)CC)C(=O)N[C@H](C(=O)N[C@@H](CCC(N)=O)C(=O)N[C@@H](CCC(N)=O)C(=O)N[C@@H](CCCNC(=N)N)C(=O)N[C@@H](CCCNC(=N)N)C(=O)N[C@H](C(=O)N[C@@H](CCCNC(=N)N)C(=O)N[C@@H](CC(N)=O)C(=O)NCC(=O)N[C@@H](C)C(=O)N[C@@H](CO)C(=O)N[C@@H](CCCCN)C(=O)N[C@@H](CO)C(=O)O)[C@@H](C)O)[C@@H](C)CC [Vpr52-96] | exhibits an increase of binding as a function of time and a positive signal at the start of the dissociation phase (off) | affinity in the nanomolar range | no specific binding | greatly facilitated in liposomes in which ANT has been reconstituted compared with protein-free liposomes | caused permeabilization of ANT proteoliposomes | had no effect on plain liposomes | 190 ± 2 | incapable of forming channels | gross deficiency in respiratory control | increased succinate oxidation preceding ADP addition and abolished both the inhibitory effect of oligomycin (a specific ATPase inhibitor) and the stimulatory effect of uncoupling by the protonophore CCCP; also recorded: not associated with a significant decrease of the oxidation rate; also recorded: adding cytochrome c to Vpr52-96–treated mitochondria oxidizing succinate did not stimulate the rate of oxygen uptake | prompted a significant, NADH-stimulated oxygen consumption | 10 | only induced a marginal access of cytochrome c to cytochrome c oxidase | the ΔΨm loss occurred before cytochrome c release can be detected by immunoblot; also recorded: causes inner MMP well before OM becomes permeable to cytochrome c | 82 ± 4 | 99 ± 1 | exhibited matrix swelling before OM rupture became apparent |  | 
2 | Vpr1-96: entire (full-length) Vpr protein |  |  |  |  |  |  |  |  | also reduced the RC values |  |  |  |  |  |  |  |  | act on the PTPC to induce all mitochondrial hallmarks of apoptosis, including ΔΨm loss and the release of cytochrome c and apoptosis-inducing factor (AIF) | 
3 | Vpr53-96: printed once; probably Vpr52-96 |  |  |  |  |  |  |  |  |  |  |  |  |  |  |  |  |  |  | found not to interact with recombinant Bcl-2
